# Screens deposited in PubChem by several laboratories.
# Rows were chosen to be rich in hits. Some 2.8% of all compounds tested hit in one or more screens of this group.
# Yeast growth inh = reduces growth of yeast BB579 in restrictive medium; S. cerevisiae BB579 growth, OD615, 48 h; inhibition, % at 10 µM; actives 0.51% (n = 140,000); AID 804;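 active = inhibition above a set limit, 3 SD over the mean compound inhibition, cut at about 44% in these data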
#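 Material: Saccharomyces cerevisiae DeaD strain BB579, replicative lifespan model yeast; buffer or medium: CSMM-D restrictive synthetic medium containing dextrose (glucose); compound: 10 µM single dose, DMSO 0.25%; timing: 48 h compound exposure at 30 °C after 4 h preincubation; signal: turbidity as optical density at 615 nm; benchmarks: positive control amphotericin B 10 µg/mL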
# SDO1 yeast rescue = compounds rescuing growth of sdo1-depleted yeast, bone marrow failure model; AID 817; actives 0.21% (n = 140,000); S. cerevisiae sdo1-depleted JHY4D growth rescue, OD600 30 h; hits give high values; pdr5 snq2 efflux-pump mutant strain; z-score at 10 µM;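 active = z-score above 3 at both the 24 hr and the 30 hr optical density reads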;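 also: z-score against mean and SD of all compound wells on the same plate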
# PTEN del growth = growth suppressors of cells with PTEN tumor suppressor deletion; HCT116 PTEN-null viability, CellTiter-Glo, 60 h; hits give low values; viability, % at 10 µM; actives 1.2% (n = 140,000);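 active = viability at or below a set limit, 4 SD under the median of all tested compounds, cut at about 3.7% in these data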;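 also: PTEN knockout HCT116 line with beta catenin targeted HCT116 as companion control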
# bCat KO growth = beta-catenin-lacking colon tumor cell growth suppression; HCT116 beta-catenin knockout viability, CellTiter-Glo, 60 h; hits give low values; viability, % at 10 µM; actives 1.5% (n = 140,000); AID 818;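 active = viability at or under a set limit, the compound median less 4 SD, cut at about 6% in these data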;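 also: 0% = Hyamine 1622 control at 20 µM and 100% = untreated cell control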
# Yeast life ext = yeast lifespan extension | actives 0.68% (n = 130,000) | S. cerevisiae growth with nicotinamide, OD615; deaD strain in restrictive glucose medium | inhibition of the nicotinamide effect, % at 10 µM;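 active = inhibition above a set limit, placed 3 SD over the median of all compounds, cut at about 26% in these data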;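 also: 0% = nicotinamide-treated wells and 100% = cells grown without nicotinamide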
#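 Measured by: optical density (absorbance) at 615 nm; System: modified budding yeast, DeaD strain; Medium: restrictive CSMM-D dextrose medium; Timing: 4 h preincubation then 48 h treatment at 30 °C.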
# SDO1 rescue DR = confirmation of growth rescue in SDO1-depleted yeast, bone marrow failure. shares compounds with SDO1 yeast rescue. S. cerevisiae JHY4D (SDO1-depleted) growth rescue, OD600, 30 h; hits give high values; efflux-deficient strain, SNQ2 and PDR5 mutated. OD recovery (concentration not given with the values). actives 44% (n = 440);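 active = yeast growth recovered at 30 hours, either rising with dose fitted slope above 0.001 or with average optical density gain above 0.07, some results past the limit were not filed as active; inactive = growth falling with dose or no effect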;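 also: gain in OD600 from 0 h to 30 h averaged across all seven doses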
# * = called active by the depositor; / = not tested or not shown.
SMILES,Yeast growth inh,SDO1 yeast rescue,PTEN del growth,bCat KO growth,Yeast life ext,SDO1 rescue DR
COc1ccc(N2CC(C(=O)NCCCN3CCOCC3)CC2=O)cc1 (stereo not drawn),-15,1.8,104,100,15,0.084*
O=C1CSC(c2ccccn2)N1c1ccccc1 (stereo not drawn),-20,4.1*,84,90,-8,0.08*
CC(C)CCn1nnnc1C(c1ccc(F)cc1)N1CCC(C(N)=O)CC1 (stereo not drawn),-42,3.5*,91,98,-1,0.062
O=C(CCCOc1ccc(Cl)cc1Cl)N/N=C/c1cccc([N+](=O)[O-])c1,-36,1.3,29,43,0,0.059
CN(C)c1ccc(/C=C/C(=O)c2ccc3c(c2)OCCO3)cc1[N+](=O)[O-],-44,0.3,11,9,2,/
CCCCOC(=O)Nc1ccc(S(=O)(=O)Nn2cnnc2)cc1,-34,3.7*,93,106,-11,0.12*
CN(C)CCNC(=O)c1coc(=O)c(Br)c1,-26,13*,105,88,0,0.053
Cc1cc(C)nc(SCc2nnc(SCC(=O)Nc3nc(-c4ccccc4)cs3)n2-c2ccccc2)n1,-84,-1.4,87,90,-10,/
Cc1ccc2cc(C#N)c(SCC(=O)Nc3ccc4sc(C)nc4c3)nc2c1,-38,2.2,88,87,10,0.1*
CC(CCc1ccccc1)NC(=O)CSc1nc(N)cc(N)n1 (stereo not drawn),-4,13*,87,86,-4,0.11*
Cc1ccc(SCCC(=O)Nc2ccccc2C(=O)N2CCOCC2)cc1,-2,4.1*,92,82,3,0.05
Cc1ccc(-c2nc3ccccc3s2)cc1NC(=S)NC(=O)c1cccc2ccccc12,-13,-0.93,1.7*,1.3*,6,/
O=C(Nc1cccc(N=Cc2cc(Br)cc(Br)c2O)c1)c1ccco1,100*,-0.44,68,65,-10,/
COc1ccc(CC(NC(C)=O)C(=O)NC2CCN(S(=O)(=O)c3cccc4ccccc34)CC2)cc1OC (stereo not drawn),-37,2.1,92,83,-10,0.097*
C=CCn1c(SCn2nnc3ccccc3c2=O)nnc1C1CCCCC1,-20,0.1,90,94,-14,/
COc1cc(/C=C(\C#N)c2ccccn2)ccc1OCC(=O)Nc1c(Cl)cccc1Cl,-31,1.5,87,81,12,/
COc1ccc(-c2nc3nc(C)cc(C)n3n2)cc1,-4,13*,90,90,-29,0.063
CCCc1nc2ccccc2c(=O)n1N,-27,3.6*,103,97,17,0.058
CCn1c2ccccc2c2cc(NC(=O)CSc3nnc(-c4ccc(OC)c(OC)c4)n3N)ccc21,4,-0.86,61,52,-17,/
CCNC(=S)N1CCN(CCN=CC2=C(O)CC(c3cccs3)CC2=O)CC1 (stereo not drawn),-37,-0.07,102,99,6,/
Cc1sc2c(c1C)c(=O)n(-c1ccc(Cl)cc1)c(=O)n2Cc1cc(=O)n2ccccc2n1,-21,-1.7,100,97,0,/
CN(c1ccccc1)c1ccc(/C=C/[N+](=O)[O-])cc1,100*,-2.4,3.5*,4.7*,-11,/
CC(=O)OCC1OC(Nc2cccc(C)c2)C(OC(C)=O)C(OC(C)=O)C1OC(C)=O (stereo not drawn),-31,1.3,96,91,3,/
O=C(CSc1nnc(-c2ccco2)o1)c1ccccc1,2,1.2,92,86,-8,0.035
Cc1cccc(C=Nc2ccc3c(c2)oc2ccccc23)c1O,-7,1.2,101,98,-2,/
SMILES,Yeast growth inh,SDO1 yeast rescue,PTEN del growth,bCat KO growth,Yeast life ext,SDO1 rescue DR
CC(=O)OC(C(=O)NCc1ccc(F)cc1)c1ccccn1 (stereo not drawn),-17,0.54,91,87,-16,/
CN1CCN(c2ccc(Cl)cc2NC(=O)c2ccc(S(=O)(=O)N(C)C)cc2)CC1,-26,4.3*,90,84,-12,0.045
Cc1cccn2c(=O)c3cc(C(=O)NCCN4CCOCC4)c(=N)n(CCc4ccccc4)c3nc12,-29,0.95,25,27,2,/
CCOC(=O)c1sc(NC(=O)CSc2nnnn2-c2ccc(C)c(C)c2)nc1C,-14,1.5,95,102,-6,0.1*
CS(=O)(=O)N1CCN(c2ccc([N+](=O)[O-])c(NCc3ccccc3)c2)CC1,-13,-1.2,79,85,-14,/
c1ccc(SCCOCCn2cncn2)cc1,-3,2,89,104,-1,/
CC(C)c1ccc(/C=N/NC(=O)C(=O)NCCCN2CCOCC2)cc1,-3,0.36,94,101,-2,/
Cc1ccnc(NC(=O)c2sc3ccccc3c2Cl)c1,-12,3.9*,81,87,-7,0.13*
COc1cc(C(=O)NCCCNc2ccc([N+](=O)[O-])cc2)cc(OC)c1OC,20,1.3,81,90,-8,/
CC(=O)Oc1cc2oc(=O)c3c(c2cc1Cl)CCC3,-13,-0.59,107,105,-16,/
Cc1ccc2nc(N3CC(=O)Nc4ccccc43)nc(-c3ccccc3)c2c1,-17,0.14,1.2*,1.4*,7,/
CC(C)N1CC2=C(OC(N)=C(C#N)C2c2cccnc2)/C(=C/c2cccnc2)C1 (stereo not drawn),-14,-0.17,67,56,-2,/
Clc1ccc(-c2cc(COc3ccc4ccccc4c3)no2)cc1,-35,0.68,100,101,-5,/
Cn1nc(-c2ccc(Cl)cc2)c2cc(C(=O)NCC3CCCO3)sc21 (stereo not drawn),-22,-1.6,58,53,-10,/
Cc1ccc(C(=O)NCCCN2CCOCC2)o1,8,2.3,97,92,/,0.046
O=C(Cc1cccs1)NNC(=S)NC(=O)c1ccc(F)c(F)c1,-19,-0.19,98,98,1,/
Cc1cc(C)c(C#N)c(SC(F)F)n1,-39,1,96,90,-22,/
CCc1ccc(NC(=O)CSc2nnc(Cc3cccn3C)n2-c2ccc(F)cc2)cc1,-8,-0.82,58,58,-14,/
CCOC(=O)C1=C(C)NC(C)=C(C(=O)OC)C1c1cccc([N+](=O)[O-])c1 (stereo not drawn),-44,-0.92,87,87,12,/
O=C(CSc1nc(Nc2ccccc2)nc(N2CCOCC2)n1)N1CCCC1,4,4*,70,71,-12,0.1
CN1CCN(c2nc(-c3ccco3)cc(C(F)(F)F)n2)CC1,25,-0.1,95,97,-4,/
Cn1c(=O)c2c(O)c(Cc3ccccc3)c(=O)[nH]c2n(C)c1=O,-19,-0.68,96,95,4,/
Cc1cc2c(c(=O)n1Cc1cccnc1)C(c1ccccc1)C(C#N)=C(N)O2 (stereo not drawn),-62,5.8*,96,98,-2,0.067
